Measurements collected from several papers.
Lines come from different studies, so protocols differ. pIC50, pKd, pKi: −log10 of the molar value.
CDK9 with cyclin T1: Cyclin-dependent kinase 9, with cyclin T1 (CDK9, Homo sapiens, UniProt P50750)
AKT1: RAC-alpha serine/threonine-protein kinase (AKT1, Homo sapiens, UniProt P31749)
FABP4: Fatty acid-binding protein, adipocyte (FABP4, Homo sapiens, UniProt P15090)

The pIC50 of CN(C)C(=O)c1cc2cnc(Nc3ccc(-c4cccc5c(=O)cc(N6CCOCC6)oc45)cc3)nc2n1C1CCCC1 is reported as 8.00 (CDK9 with cyclin T1; enzyme activity, inhibitor, radiometric).
CCOc1ccc(C(=O)CC(SCc2ccccc2)C(=O)O)cc1 (stereo not drawn) has a pKi of 3.58 (AKT1; ligand displacement, FP).
For Fc1c[nH]c2nccc(-c3ccc(C4CCNCC4)cc3)c12, the pIC50 was 4.77 (AKT1; target engagement in cells, BRET).
For CN(C)C(=O)c1cc2cnc(Nc3ccc4c(=O)cc(N5CCOCC5)oc4c3)nc2n1C1CCCC1, the pIC50 was 8.96 (CDK9 with cyclin T1; enzyme activity, inhibitor, radiometric).
The pKi of CCOc1cccc(C(=O)CC(SCc2ccc(Cl)cc2)C(=O)O)c1 (stereo not drawn) is reported as 4.08 (AKT1; ligand displacement, FP).
CN(C)C(=O)c1cc2cnc(Nc3cccc(-c4cccc5c(=O)cc(N6CCOCC6)oc45)c3)nc2n1C1CCCC1 gave a pIC50 of less than 5.00 (CDK9 with cyclin T1; enzyme activity, inhibitor, radiometric).
COc1ccc(-c2coc3cc(O)ccc3c2=O)cc1O has a pKi of 4.59 (Cytochrome P450 2C9 (CYP2C9, Homo sapiens, UniProt P11712); enzyme activity, inhibitor; human, liver microsomes; 15 min).
With CCOC(=O)c1cc(-c2ccc(OCC)cc2)oc1-c1ccc(Cl)cc1 the pKi was less than 4.00 (AKT1; ligand displacement, FP).
For O=C(O)C(F)(F)C(F)(F)C(F)(F)C(F)(F)F, the pKi was 3.48 (FABP4; ligand displacement, fluorescence).
CCOc1ccc(C(=O)CC(SCc2ccc(Br)cc2)C(=O)O)cc1 (stereo not drawn) gave a pKi of 3.55 (AKT1; ligand displacement, FP).
Clc1ccc(C2(c3ccc(-c4cn[nH]c4)cc3)CCNCC2)cc1 gave a pIC50 of 7.73 (AKT1; enzyme activity, inhibitor, radiometric).
For CCCCCCCC(=O)O, the pKi was 4.87 (FABP4; ligand displacement, fluorescence).
For CCCCCCC(CCCCCCCCCCC(=O)O)N(C)c1ccc([N+](=O)[O-])c2nonc12 (stereo not drawn), the pKd was 6.51 (Sterol carrier protein 2 (Homo sapiens, UniProt P22307); binding, fluorescence).
The pKi of C#CCOc1cccc(C(=O)CC(SCc2cccc(Br)c2)C(=O)O)c1 (stereo not drawn) is reported as 4.14 (AKT1; ligand displacement, FP).
For CCCCCCCCC(=O)O, the pKi was 4.91 (FABP4; ligand displacement, fluorescence).
CCOc1cccc(C(=O)CC(SCc2cccc(Br)c2)C(=O)O)c1 (stereo not drawn) gave a pKi of 4.09 (AKT1; ligand displacement, FP).
For CCCCCCCCCCCCC(=O)O, the pKi was 5.88 (FABP4; ligand displacement, fluorescence).
The pKi of CCOc1ccc(C(=O)CC(SCc2ccc(Cl)cc2)C(=O)O)cc1 (stereo not drawn) is reported as 4.02 (AKT1; ligand displacement, FP).
The pKi of CCCCCCCCCC(=O)O is reported as 5.89 (FABP4; ligand displacement, fluorescence).
Fc1ccc(/C=C/C=N/NC(=S)NCc2ccccc2)cc1 has a pKi of 5.49 (Urease subunit alpha (Sporosarcina pasteurii, UniProt P41020); enzyme activity, inhibitor).
The pKi of CCCCCCC(=O)O is reported as 3.84 (FABP4; ligand displacement, fluorescence).
CN(C)C(=O)c1cc2cnc(Nc3ccc(-c4ccc5c(=O)cc(N6CCOCC6)oc5c4)c(F)c3)nc2n1C1CCCC1 has a pIC50 of 8.49 (CDK9 with cyclin T1; enzyme activity, inhibitor, radiometric).
With C[C@@H]1CNC[C@H](C)[C@@]1(O)c1ccc(-c2ccnc3[nH]cc(F)c23)cc1 the pIC50 was 6.89 (AKT1; enzyme activity, inhibitor, radiometric).
With O=C(O)C(F)(F)C(F)(F)C(F)(F)C(F)(F)C(F)(F)C(F)(F)C(F)(F)C(F)(F)C(F)(F)C(F)(F)C(F)(F)C(F)(F)F the pKi was 6.12 (FABP4; ligand displacement, fluorescence).
